Test results as given in PMC11734723 (Science Advances, 2025).
pIC50: −log10 of the molar value. Where two headings read alike, the source gives them in different places.

Assays:
[1] = target: T1, TRPC4 (Mus musculus, UniProt Q9QUQ5); experiment: Carbachol-induced Sr2+ entry in TRPC4-overexpressing HEK293 cells; format: cell-based; settings: read-out: IC50 of Cch-induced Sr2+ entry; Cch 100 nM, Sr2+ 3 mM
T1 sequence (Q9QUQ5 1-890 isoform Q9QUQ5-2): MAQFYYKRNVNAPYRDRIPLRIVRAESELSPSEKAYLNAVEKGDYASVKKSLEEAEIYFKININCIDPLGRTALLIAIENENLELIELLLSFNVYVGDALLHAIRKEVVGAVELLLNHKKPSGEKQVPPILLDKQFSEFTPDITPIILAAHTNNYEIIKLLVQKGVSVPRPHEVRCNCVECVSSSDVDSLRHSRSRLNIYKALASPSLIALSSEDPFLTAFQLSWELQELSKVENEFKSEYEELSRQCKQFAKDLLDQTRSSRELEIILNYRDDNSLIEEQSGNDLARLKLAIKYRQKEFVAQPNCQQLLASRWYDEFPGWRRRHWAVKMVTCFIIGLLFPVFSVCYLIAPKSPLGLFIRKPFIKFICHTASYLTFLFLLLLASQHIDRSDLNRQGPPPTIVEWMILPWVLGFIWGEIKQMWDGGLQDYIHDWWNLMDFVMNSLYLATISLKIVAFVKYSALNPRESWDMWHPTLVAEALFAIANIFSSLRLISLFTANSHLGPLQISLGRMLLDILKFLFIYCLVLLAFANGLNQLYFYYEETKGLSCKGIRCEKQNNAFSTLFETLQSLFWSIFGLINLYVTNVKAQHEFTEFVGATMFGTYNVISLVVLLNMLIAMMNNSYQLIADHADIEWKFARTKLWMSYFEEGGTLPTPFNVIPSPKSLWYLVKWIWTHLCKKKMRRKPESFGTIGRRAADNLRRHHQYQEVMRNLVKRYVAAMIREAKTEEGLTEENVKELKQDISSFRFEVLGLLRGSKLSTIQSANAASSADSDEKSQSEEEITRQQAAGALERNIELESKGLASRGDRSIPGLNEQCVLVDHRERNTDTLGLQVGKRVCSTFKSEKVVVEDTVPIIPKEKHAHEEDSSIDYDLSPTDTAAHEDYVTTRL
Method in brief: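 HEK293 cells were electroporated with GFP-tagged TRPC4, TRPC5 or TRPC7, plated after 24 h and cultured 48 h under selection; only high-GFP cells were analysed. Coverslip cells were loaded with Fura2 (2 µM) and treated with carbachol (100 nM) plus test compound (0 to 100 µM). Entry was measured after adding Sr²⁺ (3 mM), read as the 340/380 ratio; n = 3 to 5.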

[2] = system: murine BMSMCs; experiment: Basal intracellular Ca2+ during osteoclastogenesis of murine BMSMCs; format: cell-based, mouse; settings: ELP-004 100 nM
Method in brief: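 C57Bl/6 bone marrow/spleen myeloid cells were grown in αMEM, 10% FBS, and mCSF (50 ng/ml). RANKL (1 or 100 ng/ml) was added at 24 h. After 2–3 days, TNFα (2 ng/ml), LTB4 (50 nM) and test compound (100 nM) were added as indicated, with media refreshed every 3–5 days. On days 1, 7, 14 and 21, cells were Fura2-loaded (2 µM, 30 min, RT; 30 min de-esterification) in pH 7.2 buffer. Basal Ca²⁺ was read as the 340/380 ratio.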

[3] = system: NFATc1 nuclear translocation; experiment: NFATc1 nuclear translocation; format: cell-based, mouse; settings: ELP-004 100 nM
Method in brief: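 Murine BMSMC cultures were sampled at 24 h and on days 7, 14 and 21. Cells were fixed in 3.7% PFA (10 min, RT), antigen-retrieved in tris/urea (pH 9.5, 95°C, 10 min), permeabilised in 0.2% Tween 20 and blocked in 1% BSA plus glycine. Anti-NFATc1 (clone 7A6, 200 ng/ml) was applied overnight at 4°C, then Alexa Fluor 488 secondary (2 µg/ml, 1 h) with 7-AAD counterstain. Nuclear colocalisation was assessed by confocal microscopy.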

[4] = system: murine BMSMCs; format: cell-based, mouse; settings: ELP-004 100 nM
[5] = system: murine BMSMCs; experiment: qPCR of osteoclast markers in murine BMSMC-derived osteoclasts; format: cell-based, mouse
Method in brief: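 Murine osteoclasts were cultured in mCSF (50 ng/ml) with RANKL (1 or 100 ng/ml) and, where indicated, LTB4 (50 nM) or TNFα (2 ng/ml) and test compound (100 nM), for up to 14 days. Cells were pelleted and RNA was extracted. Then 250 ng RNA was DNase-treated (ezDNase) and reverse-transcribed with Superscript IV for qPCR.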

[6] = system: SKG mice; experiment: SKG mouse model of RA; format: in vivo; settings: for bone surface density (BS/TV): femur trabecular bone
Method in brief: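 Male and female SKG mice received zymosan A (2 mg, single i.p., saline) at 8 weeks of age. From day 3, they were gavaged daily for 8 weeks with test compound in a PLGA lipid nanoemulsion (180 mg/kg) or vehicle. Paws were scored blind weekly to day 56. Micro-CT covered calcaneal pore volume and connectivity density, femoral trabecular bone (1.75 mm) and L5 (2.15 mm), with BMD calibrated against hydroxyapatite phantoms. Analysis used one-tailed unpaired t or Mann-Whitney tests.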

## CCC(=O)N(C)c1ccc(Cl)c(Cl)c1 [ELP-004]
[1]
  pIC50: 6.76
[2]; LTB4 (50 nM)/RANKL (1 ng/ml)
  effect on Ca2+ elevation: significantly attenuated
[2]; RANKL-induced (100 ng/ml), days 1-21
  effect on basal Ca2+ levels: no significant effect
[2]; TNFα (2 ng/ml)/RANKL (1 ng/ml)
  effect on Ca2+ elevation: significantly attenuated
[3]; BMSMC-derived macrophages (mCSF only)
  changes in NFAT localization: No significant changes
[3]; LTB4/RANKL
  effect on NFAT nuclear localization: blocked
[3]; RANKL-induced (100 ng/ml)
  effect on NFAT translocation: no effect
[3]; TNFα/RANKL
  effect on NFAT nuclear localization: blocked
[3]; low RANKL alone (1 ng/ml)
  changes in NFAT localization: No significant changes
[4]; LTB4/RANKL
  effect on TRAP intensity: completely prevented the increase
  effect on number of TRAP-positive cells: no effect
[4]; LTB4/RANKL, days 7 and 14
  effect on multinucleation: significant ELP-004–induced decreases
[4]; RANKL (100 ng/ml)
  effect on TRAP intensity: no impact
  effect on number of TRAP-positive cells: no impact
[4]; TNFα (2 ng/ml)/RANKL (1 ng/ml)
  effect on number of TRAP-positive cells: no significant effect
[4]; TNFα/RANKL
  effect on TRAP intensity increases: severely attenuated
[4]; TNFα/RANKL, P < 0.0005
  effect on number of multinuclear cells: significantly attenuated
[4]; mCSF (50 ng/ml) only
  effect on TRAP-positive cells: no effect
[4]; mCSF + RANKL (1 ng/ml)
  effect on TRAP-positive cells: no effect
[5]; LTB4/RANKL, ELP-004 100 nM
  changes in LTB4-induced expression of other osteoclast markers: no significant changes
  effect on LTB4-induced increase in DC-STAMP expression: no effect
  effect on LTB4-induced increase in OC-STAMP expression: no effect
[5]; RANKL (100 ng/ml), ELP-004 100 nM
  changes in OC-STAMP mRNA expression: no significant changes
[5]; RANKL (100 ng/ml), day 14, ELP-004 100 nM
  effect on DC-STAMP mRNA expression: Significant inhibition
[5]; RANKL, day 14, ELP-004 100 nM
  effect on MMP9 expression: inhibited
[5]; TNFα/RANKL, ELP-004 100 nM
  effect on DC-STAMP expression: abrogated
  effect on MMP9 expression: suppressed
  effect on OC-STAMP expression: abrogated
  effect on other osteoclast markers: no other osteoclast markers
[6]; both male and female, ELP-004–LNE 180 mg/kg daily oral
  arthritic indices versus vehicle controls: reduced arthritic indices beginning at week 5
[6]; both sexes
  bone surface density in the L5 vertebrae versus vehicle: increased
  trabecular number in the L5 vertebrae versus vehicle: increased
[6]; either sex, ELP-004–LNE 180 mg/kg daily oral 8 weeks
  porosity in the tarsus or calcaneus (μCT): did not significantly change
[6]; either sex, ELP-004–LNE 180 mg/kg daily oral, without statistical significance
  joint inflammation in paws (histology): only showed a trend
[6]; female mice
  BMD in the femurs versus vehicle: increased
  bone volume/tissue volume (BV/TV) in the femurs versus vehicle: increased
  trabecular number in the femurs versus vehicle: increased
[6]; female mice, ELP-004-treated
  mean BMD of femurs: 0.1436 g/mL
[6]; females, P < 0.05
  connectivity density of pores in the calcaneus: attenuated the increase
  bone surface density (BS/TV): 6.78 ± 2.20 mm^−1
[6]; females, P = 0.056
  rescue of connectivity density of pores in the tarsus: strong tendency
[6]; males, P < 0.05
  connectivity density of pores in the tarsus: attenuated the increase
[6]; males, ELP-004–LNE 180 mg/kg daily oral 8 weeks
  bone surface density (BS/TV): 9.60 ± 2.16 mm^−1
[6]; maximum score 12
  cumulative erosion scores for metatarsals 2, 3, 4 and 5: reduced erosions in female (P < 0.05), but not male
